According to ChEMBL document CHEMBL3045677, “Sulfonamide-1,2,4-thiadiazole derivatives as antifungal and antibacterial agents: synthesis, biological evaluation, lipophilicity, and conformational studies” (2010):
≈ marks a conversion by molar mass, not a printed value.

Assays:
Talaromyces funiculosus = assay: Antifungal activity against Talaromyces funiculosus ATCC 36839 at 28 degC measured after 72 hr by microdilution method; format: functional; details: ATCC 36839, 72 h
How it was run: (§1)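 Fungi were kept on malt agar at 4 °C. Spores were washed off with sterile 0.85% saline containing 0.1% Tween 80 and adjusted to about 1.0×10⁵ per well. Compounds were dissolved in DMSO (1 mg/ml stock) and serially diluted in malt broth with inoculum in 96-well plates, 72 h at 28 °C, for MIC. MFC came from subculture into fresh broth for a further 72 h at 28 °C.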

Aspergillus flavus = assay: Antifungal activity against Aspergillus flavus ATCC 9643 at 28 degC measured after 72 hr by microdilution method; format: functional; details: ATCC 9643, 72 h; how it was run: as §1
Listeria monocytogenes [1] = assay: Antibacterial activity against Listeria monocytogenes NCTC 7973 at […] degC measured after 24 hr by microdilution method; format: functional; details: NCTC 7973, 24 h
How it was run: (§2)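 Bacteria suspended in sterile saline at 1.0×10⁵ CFU/ml and added at 1.0×10⁴ CFU per well to LB broth with compound (1 mg/ml) in 96-well plates. Incubated 24 h at […] °C. MIC was the lowest concentration without visible growth under a binocular microscope. OD 655 nm was read against a blank and a positive control.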

Salmonella typhimurium [2] = assay: Antibacterial activity against Salmonella enterica subsp. enterica serovar TyphimuriumATCC 13311 at […] degC measured after 72 hr by microdilution method; format: functional, Salmonella enterica subsp. enterica serovar Typhimurium; details: ATCC 13311, 72 h
How it was run: (§3)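 Bactericidal endpoint: after the 24 h broth microdilution (1.0×10⁴ CFU per well, LB broth, […] °C), wells were serially subcultured into plates of fresh broth and incubated a further 72 h. MBC was the lowest concentration with no visible growth, taken as 99.5% killing of the original inoculum.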

Bacillus cereus [3] = assay: Antibacterial activity against clinical isolate Bacillus cereus at […] degC measured after 24 hr by microdilution method; format: functional; how it was run: as §2
Escherichia coli [4] = assay: Antibacterial activity against Escherichia coli ATCC 35210 at […] degC measured after 72 hr by microdilution method; format: functional; details: ATCC 35210, 72 h; how it was run: as §3
Bacillus cereus [5] = assay: Antibacterial activity against clinical isolate Bacillus cereus at […] degC measured after 72 hr by microdilution method; format: functional; how it was run: as §3
Trichoderma viride = assay: Antifungal activity against Hypocrea rufa IAM 5061 at 28 degC measured after 72 hr by microdilution method; format: functional; details: IAM 5061, 72 h; how it was run: as §1
Salmonella typhimurium [6] = assay: Antibacterial activity against Salmonella enterica subsp. enterica serovar Typhimurium ATCC 13311 at […] degC measured after 24 hr by microdilution method; format: functional; details: ATCC 13311, 24 h; how it was run: as §2
Aspergillus versicolor = assay: Antifungal activity against Aspergillus versicolor ATCC 11730 at 28 degC measured after 72 hr by microdilution method; format: functional; details: ATCC 11730, 72 h; how it was run: as §1
Proteus mirabilis [7] = assay: Antibacterial activity against Proteus mirabilis at […] degC measured after 72 hr by microdilution method; format: functional; how it was run: as §3
Pseudomonas aeruginosa [8] = assay: Antibacterial activity against Pseudomonas aeruginosa ATCC 27853 at […] degC measured after 72 hr by microdilution method; format: functional; details: ATCC 27853, 72 h; how it was run: as §3
Penicillium ochrochloron = assay: Antifungal activity against Penicillium ochrochloron ATCC 9112 at 28 degC measured after 72 hr by microdilution method; format: functional; details: ATCC 9112, 72 h; how it was run: as §1
Aspergillus niger = assay: Antifungal activity against Aspergillus niger ATCC 6275 at 28 degC measured after 72 hr by microdilution method; format: functional; details: ATCC 6275, 72 h; how it was run: as §1
Pseudomonas aeruginosa [9] = assay: Antibacterial activity against Pseudomonas aeruginosa ATCC 27853 at […] degC measured after 24 hr by microdilution method; format: functional; details: ATCC 27853, 24 h; how it was run: as §2
Aspergillus fumigatus = assay: Antifungal activity against plant isolate Aspergillus fumigatus at 28 degC measured after 72 hr by microdilution method; format: functional; how it was run: as §1
Staphylococcus aureus [10] = assay: Antibacterial activity against Staphylococcus aureus ATCC 6538 at […] degC measured after 72 hr by microdilution method; format: functional; details: ATCC 6538, 72 h; how it was run: as §3
Micrococcus flavus [11] = assay: Antibacterial activity against Micrococcus flavus ATCC 10240 at […] degC measured after 72 hr by microdilution method; format: functional; details: ATCC 10240, 72 h; how it was run: as §3
Listeria monocytogenes [12] = assay: Antibacterial activity against Listeria monocytogenes NCTC 7973 at […] degC measured after 72 hr by microdilution method; format: functional; details: NCTC 7973, 72 h; how it was run: as §3
Micrococcus flavus [13] = assay: Antibacterial activity against Micrococcus flavus ATCC 10240 at […] degC measured after 24 hr by microdilution method; format: functional; details: ATCC 10240, 24 h; how it was run: as §2
Fulvia fulva = assay: Antifungal activity against Passalora fulva TK5318 at 28 degC measured after 72 hr by microdilution method; format: functional; details: TK5318, 72 h; how it was run: as §1
Staphylococcus aureus [14] = assay: Antibacterial activity against Staphylococcus aureus ATCC 6538 at […] degC measured after 24 hr by microdilution method; format: functional; details: ATCC 6538, 24 h; how it was run: as §2
Escherichia coli [15] = assay: Antibacterial activity against Escherichia coli ATCC 35210 at […] degC measured after 24 hr by microdilution method; format: functional; details: ATCC 35210, 24 h; how it was run: as §2
Proteus mirabilis [16] = assay: Antibacterial activity against Proteus mirabilis at […] degC measured after 24 hr by microdilution method; format: functional; how it was run: as §2

SMILES	MFC (Talaromyces funiculosus) [µM]	MIC (Talaromyces funiculosus) [µM]	MFC (Aspergillus flavus) [µM]	MIC (Aspergillus flavus) [µM]	MIC (Listeria monocytogenes [1]) [µM]	MBC (Salmonella typhimurium [2]) [µM]	MIC (Bacillus cereus [3]) [µM]	MBC (Escherichia coli [4]) [µM]	MBC (Bacillus cereus [5]) [µM]	MFC (Trichoderma viride) [µM]	MIC (Trichoderma viride) [µM]	MIC (Salmonella typhimurium [6]) [µM]	MFC (Aspergillus versicolor) [µM]	MIC (Aspergillus versicolor) [µM]	MBC (Proteus mirabilis [7]) [µM]	MBC (Pseudomonas aeruginosa [8]) [µM]	MFC (Penicillium ochrochloron) [µM]	MIC (Penicillium ochrochloron) [µM]	MFC (Aspergillus niger) [µM]	MIC (Aspergillus niger) [µM]	also measured
COc1cc(Cc2nnc(Nc3ccc(C(F)(F)F)cc3)s2)c(S(=O)(=O)N2CCCC2)cc1OC	37.8 (≈ 20 µg/mL)	18.9 (≈ 9.99 µg/mL)	37.8 (≈ 20 µg/mL)	18.9 (≈ 9.99 µg/mL)	18.9 (≈ 9.99 µg/mL)	18.9 (≈ 9.99 µg/mL)	9.5 (≈ 5.02 µg/mL)	37.8 (≈ 20 µg/mL)	18.9 (≈ 9.99 µg/mL)	18.9 (≈ 9.99 µg/mL)	9.5 (≈ 5.02 µg/mL)	9.5 (≈ 5.02 µg/mL)	37.8 (≈ 20 µg/mL)	18.9 (≈ 9.99 µg/mL)	37.8 (≈ 20 µg/mL)	18.9 (≈ 9.99 µg/mL)	37.8 (≈ 20 µg/mL)	18.9 (≈ 9.99 µg/mL)	37.8 (≈ 20 µg/mL)	18.9 (≈ 9.99 µg/mL)	MIC (Pseudomonas aeruginosa [9]): 9.5 µM (≈ 5.02 µg/mL); MFC (Aspergillus fumigatus): 37.8 µM (≈ 20 µg/mL); MIC (Aspergillus fumigatus): 18.9 µM (≈ 9.99 µg/mL); MBC (Staphylococcus aureus [10]): 18.9 µM (≈ 9.99 µg/mL); MBC (Micrococcus flavus [11]): 37.8 µM (≈ 20 µg/mL); MBC (Listeria monocytogenes [12]): 18.9 µM (≈ 9.99 µg/mL); MIC (Micrococcus flavus [13]): 18.9 µM (≈ 9.99 µg/mL); MFC (Fulvia fulva): 75.6 µM (≈ 40 µg/mL); MIC (Fulvia fulva): 18.9 µM (≈ 9.99 µg/mL); MIC (Staphylococcus aureus [14]): 9.5 µM (≈ 5.02 µg/mL); MIC (Escherichia coli [15]): 18.9 µM (≈ 9.99 µg/mL); MIC (Proteus mirabilis [16]): 18.9 µM (≈ 9.99 µg/mL)
COc1cc(Cc2nnc(Nc3ccc([N+](=O)[O-])cc3)s2)c(S(=O)(=O)N2CCCC2)cc1OC	19.8 (≈ 10 µg/mL)	9.9 (≈ 5.01 µg/mL)	39.6 (≈ 20 µg/mL)	19.8 (≈ 10 µg/mL)	19.8 (≈ 10 µg/mL)	79.2 (≈ 40 µg/mL)	19.8 (≈ 10 µg/mL)	39.6 (≈ 20 µg/mL)	39.6 (≈ 20 µg/mL)	19.8 (≈ 10 µg/mL)	9.9 (≈ 5.01 µg/mL)	39.6 (≈ 20 µg/mL)	39.6 (≈ 20 µg/mL)	19.8 (≈ 10 µg/mL)	79.2 (≈ 40 µg/mL)	39.6 (≈ 20 µg/mL)	39.6 (≈ 20 µg/mL)	19.8 (≈ 10 µg/mL)	39.6 (≈ 20 µg/mL)	19.8 (≈ 10 µg/mL)	MIC (Pseudomonas aeruginosa [9]): 19.8 µM (≈ 10 µg/mL); MFC (Aspergillus fumigatus): 19.8 µM (≈ 10 µg/mL); MIC (Aspergillus fumigatus): 9.9 µM (≈ 5.01 µg/mL); MBC (Staphylococcus aureus [10]): 39.6 µM (≈ 20 µg/mL); MBC (Micrococcus flavus [11]): 39.6 µM (≈ 20 µg/mL); MBC (Listeria monocytogenes [12]): 39.6 µM (≈ 20 µg/mL); MIC (Micrococcus flavus [13]): 19.8 µM (≈ 10 µg/mL); MFC (Fulvia fulva): 19.8 µM (≈ 10 µg/mL); MIC (Fulvia fulva): 9.9 µM (≈ 5.01 µg/mL); MIC (Staphylococcus aureus [14]): 19.8 µM (≈ 10 µg/mL); MIC (Escherichia coli [15]): 19.8 µM (≈ 10 µg/mL); MIC (Proteus mirabilis [16]): 39.6 µM (≈ 20 µg/mL)
